One experiment relates to MOLM-13. Description: Induction of apoptosis in human MOLM13 cells assessed as caspase 3/7 activation after 16 hrs by fluorescence assay. The experiment is classed as functional, cell-based. A digest of the protocol: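 MOLM-13 cells at 30000/well in RPMI, held up to 24 h (37 °C, 5% CO2), then exposed 16 h to compound or DMSO. Buffer with 10 mM HEPES pH 7.5, 2 mM EDTA, 0.1% CHAPS and 25 μM Z-DEVD-R110 substrate added; fluorescence read once signal stabilized. Percent apoptotic increase calculated relative to control cells.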

The target of experiment [1] is Heat shock protein HSP 90-beta (Homo sapiens) (UniProt P08238). The experiment can be described thus: Displacement of GM-Cy3B from HSP90 in human SKBR3 cells after 24 hrs by fluorescence polarization assay. The following applies: SK-BR-3.
Heat shock protein HSP 90-beta (Homo sapiens), sequence (P08238 whole entry): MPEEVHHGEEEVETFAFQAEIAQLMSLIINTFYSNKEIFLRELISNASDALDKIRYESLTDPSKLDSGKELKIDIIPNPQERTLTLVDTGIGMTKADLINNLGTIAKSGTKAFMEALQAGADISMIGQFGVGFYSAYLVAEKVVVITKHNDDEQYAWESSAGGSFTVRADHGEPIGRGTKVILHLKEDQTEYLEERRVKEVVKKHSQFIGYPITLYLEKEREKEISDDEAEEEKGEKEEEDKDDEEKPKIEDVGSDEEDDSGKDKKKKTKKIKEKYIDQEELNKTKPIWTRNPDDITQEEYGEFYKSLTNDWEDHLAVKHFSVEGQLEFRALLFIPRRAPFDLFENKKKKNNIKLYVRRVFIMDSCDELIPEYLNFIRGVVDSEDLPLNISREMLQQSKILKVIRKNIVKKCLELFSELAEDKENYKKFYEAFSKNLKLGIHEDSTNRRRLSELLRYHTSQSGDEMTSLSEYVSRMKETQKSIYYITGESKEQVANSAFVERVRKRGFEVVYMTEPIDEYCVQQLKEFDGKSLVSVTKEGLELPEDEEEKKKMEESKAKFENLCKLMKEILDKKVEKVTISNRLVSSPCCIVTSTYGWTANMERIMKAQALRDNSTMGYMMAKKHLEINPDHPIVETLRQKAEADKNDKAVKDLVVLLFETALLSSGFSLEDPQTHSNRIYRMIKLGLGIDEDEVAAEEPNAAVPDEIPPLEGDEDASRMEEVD
Experiment [2] deals with SK-BR-3. The experiment can be described thus: Inhibition of HSP70 in human SKBR3 cells assessed as HER2 degradation by Western blotting analysis. The experiment is classed as cell-based. The procedure, abridged: (§1)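 Cells (SKBr3, MDA-MB-468, MiaPaCa-2 in DME/F12; MOLM-13 in RPMI; 10% FBS) grown to 60–70% confluence, then given inhibitor or DMSO. Lysis in 50 mM Tris pH 7.4, 150 mM NaCl, 1% NP-40. Protein measured by BCA, and client proteins or cleaved PARP detected by immunoblotting with peroxidase-conjugated secondary antibody.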

Experiment [3] relates to SK-BR-3. Description: Inhibition of HSP70 in human SKBR3 cells assessed as Raf-1 degradation by Western blotting analysis. The experiment is classed as cell-based. A digest of the protocol:
as §1

Experiment [4] has as its system SK-BR-3. Description: Induction of apoptosis in human SKBR3 cells assessed as c-PARP cleavage by Western blotting analysis. The experiment is classed as functional. A digest of the protocol:
as §1

Another experiment concerns Kasumi 1. Description: Cytotoxicity against human Kasumi-1 cells after 72 hrs by alamar blue assay. The class given is functional, cell-based. A digest of the protocol: (§2)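 Alamar Blue (resazurin) viability assay: attached cells (SKBr3) plated at 8000/well, suspension cells (Kasumi-1) at 20000/well, left 24 h at 37 °C, then drug added in triplicate for 72 h. Alamar Blue 50 μM added, fluorescence read 6 h later (ex 530, em 580 nm). Growth inhibition versus control corrected for time-zero population; IC50 = concentration giving 50% growth inhibition.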

Experiment [5] is described as follows: Cytotoxicity against human SKBR3 cells after 72 hrs by alamar blue assay. The class given is functional, SK-BR-3. A digest of the protocol: as §2
Where [6] appears, read: Homo sapiens, MOLM-13, 16 h, read-out: IC50.
Setting [7] is: Homo sapiens, Kasumi 1, 72 h, read-out: IC50.

33 molecules from ChEMBL document CHEMBL3124909, “Heat shock protein 70 inhibitors. 2. 2,5'-thiodipyrimidines, 5-(phenylthio)pyrimidines, 2-(pyridin-3-ylthio)pyrimidines, and 3-(phenylthio)pyridines as reversible binders to an allosteric site on heat shock protein 70” (J Med Chem, 2014) can be followed below.

Each structure is given as a SMILES string. Some results are limits rather than exact numbers.

Turning to `COc1nc(N2CCN(C)CC2)nc(OC)c1Sc1nc(N)cc(NC(C)=O)n1`, the IC50 in the experiment on MOLM-13 (setting [6]) is 165 µM. Moreover, the INH in experiment [1] is greater than 500 µM; with SK-BR-3 [2], 125 µM; in the experiment with SK-BR-3 [3], 150 µM; with SK-BR-3 [4], 180 µM.
In the case of `CN1CCN(c2ccc(Sc3cccc(NC(=O)CN)c3)c(O)n2)CC1`, in the experiment on MOLM-13 (setting [6]), the IC50 is greater than 250 µM.
Take `COc1nc(N2CCN(C)CC2)nc(OC)c1Sc1cccc(NC(=O)CN)c1`: the results for the IC50 in the experiment with Kasumi 1 (setting [7]) and in the experiment with MOLM-13 (setting [6]) were 22.5 µM and 18 µM, respectively. In experiment [5], the GI was 25 µM. Besides, the INH in experiment [1] is greater than 500 µM; in the experiment with SK-BR-3 [2] it was 20 µM; in the experiment on SK-BR-3 [3], 20 µM; in the experiment with SK-BR-3 [4], 40 µM.
`COc1nc(N2CCN(C)CC2)nc(OC)c1Sc1cccc(NC(=O)c2ccccc2)c1`: the results for the IC50 in the experiment with Kasumi 1 (setting [7]) and with MOLM-13 (setting [6]) were 8.1 µM and 8 µM, respectively. Further, in experiment [5], the GI was 8 µM. Moreover, the INH amounted to 497 µM in experiment [1], 7.5 µM in the experiment with SK-BR-3 [2], 10 µM with SK-BR-3 [3] and 7.5 µM with SK-BR-3 [4].
The molecule `C=CC(=O)Nc1cc(N)nc(Sc2c(OCC)nc(N3CCN(C)CC3)nc2OCC)n1` displayed a GI in experiment [5] of 1.1 µM. Further, the INH in experiment [1] was greater than 500 µM; in the experiment with SK-BR-3 [2], 1 µM; in the experiment with SK-BR-3 [3] it was 2.5 µM; with SK-BR-3 [4], 1.5 µM.
In the case of `COc1nc(N2CCN(C)CC2)ccc1Sc1cccc(NC(=O)CN)c1`, the figures for the IC50 with Kasumi 1 (setting [7]) and with MOLM-13 (setting [6]) were 19.1 µM and 21 µM, respectively.
`COc1nc(N2CCN(C)CC2)ncc1Sc1cccc(NC(=O)CN)c1`: the IC50 with Kasumi 1 (setting [7]) is 25.2 µM; with MOLM-13 (setting [6]) it was 13 µM. In experiment [5], this molecule showed a GI of 15 µM. Also, the INH was greater than 500 µM in experiment [1], 18 µM with SK-BR-3 [2], 15 µM in the experiment with SK-BR-3 [3] and 19 µM in the experiment on SK-BR-3 [4].
Turning to `CCCCCCCC(=O)Nc1cc(N)nc(Sc2c(OC)nc(N3CCN(C)CC3)nc2OC)n1`, in the experiment on MOLM-13 (setting [6]), the IC50 is greater than 50 µM. Also, the INH was greater than 500 µM in experiment [1], greater than 25 µM in the experiment on SK-BR-3 [2], greater than 25 µM in the experiment with SK-BR-3 [3] and greater than 25 µM in the experiment on SK-BR-3 [4].
For the molecule `Cc1nc(N2CCN(C)CC2)nc(C)c1Sc1nccc(NC(=O)C2CC2)n1`, the half-inhibitory concentration (IC50) in the experiment with Kasumi 1 (setting [7]) was determined as 60.5 µM; with MOLM-13 (setting [6]) it was 68 µM.
The corresponding values for `CN1CCN(c2ncc(Sc3cccc(NC(=O)CN)c3)c(-c3ccccc3)n2)CC1` are 20.8 µM and 25.2 µM.
For the molecule `COc1nc(N2CCN(C)CC2)nc(OC)c1Sc1cccc(NC(=O)C2CCCCC2)c1`, the IC50 result with Kasumi 1 (kasumi 1) and in the experiment on MOLM-13 (molm-13) was “ND(Insoluble)” throughout.
For `CCC(=O)Nc1ccnc(Sc2c(C)nc(N3CCN(C)CC3)nc2C)n1`, in the experiment with MOLM-13 (setting [6]), the IC50 stood at 98 µM.
For `COc1nc(N2CCN(C)CC2)nc(OC)c1Sc1nc(N)cc(NC(=O)CCN(C)C)n1`, the results for the IC50 with Kasumi 1 (setting [7]) and in the experiment on MOLM-13 (setting [6]) were 14.7 µM and 25 µM, respectively. Besides, the INH in experiment [1] was greater than 500 µM; in the experiment with SK-BR-3 [2] it was 70 µM; in the experiment on SK-BR-3 [3] it was 50 µM; in the experiment on SK-BR-3 [4], 75 µM.
On to `C=CCC(=O)Nc1cccc(Sc2c(OC)nc(N3CCN(C)CC3)nc2OC)c1`, for which the IC50 in the experiment with MOLM-13 (setting [6]) came to 65 µM.
Consider `CN1CCN(c2ncc(Sc3cccc(NC(=O)C4CCCN4)c3)c(OCc3ccccc3)n2)CC1` (stereo not drawn), for which the IC50 in the experiment with Kasumi 1 (setting [7]) was 2.9 µM; with MOLM-13 (setting [6]), 1.7 µM.
The corresponding values for `COc1nc(N2CCN(C)CC2)ccc1Sc1nccc(NC(=O)C2CC2)n1` are 58.5 µM and 63 µM.
Consider `CC(C)C(N)C(=O)Nc1cccc(Sc2cnc(N3CCN(C)CC3)nc2OCc2ccccc2)c1` (stereo not drawn), for which the IC50 in the experiment on Kasumi 1 (setting [7]) was 3.1 µM; with MOLM-13 (setting [6]), 2.4 µM.
Consider `CCOc1nc(N2CCN(C)CC2)nc(OCC)c1Sc1nc(N)cc(NC(=O)CC)n1`, for which the IC50 was 51.4 µM with Kasumi 1 (setting [7]) and 37 µM in the experiment on MOLM-13 (setting [6]). In addition, in experiment [5], the GI was found to be 55 µM. For the same molecule, the INH was greater than 250 µM in experiment [1], 50 µM in the experiment with SK-BR-3 [2], 70 µM in the experiment on SK-BR-3 [3] and 80 µM with SK-BR-3 [4].
Take `CCOc1nc(N2CCN(C)CC2)nc(OCC)c1Sc1nc(N)cc(NC(=O)C2CC2)n1`: in the experiment on MOLM-13 (setting [6]), the IC50 was 95 µM.
For the molecule `CC(N)C(=O)Nc1cccc(Sc2cnc(N3CCN(C)CC3)nc2OCc2ccccc2)c1` (stereo not drawn), the figures for the IC50 in the experiment on Kasumi 1 (setting [7]) and in the experiment on MOLM-13 (setting [6]) were 4.8 µM and 2 µM, respectively.
`COc1nc(N2CCN(C)CC2)ccc1Sc1cccc(NC(=O)c2ccccc2)c1`: the figures for the IC50 in the experiment with Kasumi 1 (setting [7]) and with MOLM-13 (setting [6]) were 4.7 µM and 20 µM, respectively. The GI in experiment [5] came out at 20 µM. Besides, the INH was greater than 250 µM in experiment [1], 19 µM with SK-BR-3 [2], 20 µM in the experiment on SK-BR-3 [3] and 25 µM in the experiment with SK-BR-3 [4].
On to `CN1CCN(c2ncc(Sc3cccc(NC(=O)CN)c3)c(OCc3ccncc3)n2)CC1`, for which the IC50 with Kasumi 1 (setting [7]) was determined as 10.7 µM; in the experiment on MOLM-13 (setting [6]), 7.8 µM.
With `CCC(=O)Nc1cccc(Sc2c(OC)nc(N3CCN(C)CC3)nc2OC)c1`, the IC50 in the experiment with MOLM-13 (setting [6]) was 65 µM. In addition, the GI in experiment [5] amounted to 55 µM. In addition, the INH in experiment [1] is greater than 500 µM; in the experiment on SK-BR-3 [2], 75 µM; with SK-BR-3 [3] it was 80 µM; in the experiment with SK-BR-3 [4] it was 75 µM.
For the molecule `Cc1nc(N2CCN(C)CC2)nc(C)c1Sc1nccc(NC(=O)c2ccco2)n1`, the concentration for half-maximal inhibition (IC50) with Kasumi 1 (setting [7]) amounted to 30.3 µM; with MOLM-13 (setting [6]), 32 µM. The same molecule displayed a GI in experiment [5] of 30 µM. Also, the INH in experiment [1] is greater than 250 µM; in the experiment on SK-BR-3 [2] it was 25 µM; with SK-BR-3 [3] it was 25 µM; in the experiment with SK-BR-3 [4] it was 30 µM.
`C=CC(=O)Nc1ccnc(Sc2c(C)nc(N3CCN(C)CC3)nc2C)n1` yielded a GI in experiment [5] of 1.8 µM. The INH in experiment [1] was greater than 500 µM; with SK-BR-3 [2], 4 µM; in the experiment on SK-BR-3 [3], 5 µM; with SK-BR-3 [4], 5 µM.
In the case of `COc1nc(N2CCN(C)CC2)ccc1Sc1cccc(NC(=O)C2CC2)c1`, the IC50 was found to be 36.4 µM with Kasumi 1 (setting [7]) and 32 µM in the experiment with MOLM-13 (setting [6]).
The corresponding values for `CN1CCN(c2ncc(Sc3cccc(NC(=O)c4ccccc4)c3)c(OCc3ccccc3)n2)CC1` are 3.1 µM and 4.1 µM.
Regarding `COc1nc(N2CCN(C)CC2)nc(OC)c1Sc1cccc(NC(=O)C2CCC2)c1`, the IC50 with Kasumi 1 (setting [7]) was found to be 47.2 µM; in the experiment on MOLM-13 (setting [6]), 60 µM. Besides, the GI in experiment [5] worked out at 70 µM. The INH in experiment [1] was greater than 250 µM; in the experiment on SK-BR-3 [2], 70 µM; with SK-BR-3 [3] it was 45 µM; in the experiment on SK-BR-3 [4], 75 µM.
`COc1nc(N2CCN(C)CC2)nc(OC)c1Sc1nccc(NC(C)=O)n1`: the IC50 in the experiment on MOLM-13 (setting [6]) stood at 150 µM.
Turning to `CCC(=O)Nc1ccnc(Sc2ccc(N3CCN(C)CC3)nc2OC)n1`, in the experiment with MOLM-13 (setting [6]), the IC50 stood at 102 µM.
Still for that read-out and setting: with `CCC(=O)Nc1cccc(Sc2ccc(N3CCN(C)CC3)nc2OC)c1` the figure was 39 µM.
Take `CC(=O)Nc1cccc(Sc2cnc(N3CCN(C)CC3)nc2OCc2ccccc2)c1`: the IC50 is 5.2 µM with Kasumi 1 (setting [7]) and 10.2 µM with MOLM-13 (setting [6]).
On to `CCC(=O)Nc1ccnc(Sc2c(OC)nc(N3CCN(C)CC3)nc2OC)n1`, for which the IC50 in the experiment on MOLM-13 (setting [6]) was 142 µM.
